# From ChEMBL document CHEMBL2163270, “Design and in vitro activities of N-alkyl-N-[(8-R-2,2-dimethyl-2H-chromen-6-yl)methyl]heteroarylsulfonamides, novel, small-molecule hypoxia inducible factor-1 pathway inhibitors and anticancer agents” (J Med Chem, 2012)
# Activity calls are given as the source filed them. No cut-off for these calls is given here.
# Columns and labels:
# [1] = Cytotoxicity against human LN229 cells transfected with V6R incubated for 14 days under normoxic condition by clonogenecity assay; format: functional, cell-based; conditions: LN-229, 336 h
# [2] = Cytotoxicity against human LN229 cells transfected with V6R incubated for 1 hr under normoxic condition followed by 14 days under hypoxic condition by clonogenecity assay; format: functional, cell-based; conditions: LN-229
# [3] = Cytotoxicity against human HFF1 cells incubated for 14 days under normoxic condition by clonogenecity assay; format: cell-based; conditions: HFF-1, 336 h
# Summary of the method: (§1)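 Clonogenic assay in LN229 glioma or HFF-1 immortalized fibroblasts seeded at 200 or 1,000 cells/well and allowed to adhere 16 h under normoxia. Compound at 6.25-100 μM final, 1% DMSO. Plates held 1 h under normoxia, then 14 days at 21% or 1% O2. Colonies stained with 0.9% crystal violet and counted. IC50 from exponential/polynomial fit (R² ≥ 0.8).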
# [4] = Cytotoxicity against human HFF1 cells incubated for 1 hr under normoxic condition followed by 14 days under hypoxic condition by clonogenecity assay; format: cell-based; conditions: HFF-1; summary of the method: as §1
# [5] = biological target: Histone acetyltransferase p300 (Homo sapiens) (UniProt Q09472); test: Inhibition of P300 CH1 domain-mediated HIF1 transcriptional activity in human LN229-V6R cells assessed as reduction in luciferase activity incubated for 1 hr under normoxia followed by 24 hrs under hypoxia by reporter gene assay; format: cell-based
# Chain of Histone acetyltransferase p300 (Homo sapiens) (Q09472 whole entry, the tested form may be a part): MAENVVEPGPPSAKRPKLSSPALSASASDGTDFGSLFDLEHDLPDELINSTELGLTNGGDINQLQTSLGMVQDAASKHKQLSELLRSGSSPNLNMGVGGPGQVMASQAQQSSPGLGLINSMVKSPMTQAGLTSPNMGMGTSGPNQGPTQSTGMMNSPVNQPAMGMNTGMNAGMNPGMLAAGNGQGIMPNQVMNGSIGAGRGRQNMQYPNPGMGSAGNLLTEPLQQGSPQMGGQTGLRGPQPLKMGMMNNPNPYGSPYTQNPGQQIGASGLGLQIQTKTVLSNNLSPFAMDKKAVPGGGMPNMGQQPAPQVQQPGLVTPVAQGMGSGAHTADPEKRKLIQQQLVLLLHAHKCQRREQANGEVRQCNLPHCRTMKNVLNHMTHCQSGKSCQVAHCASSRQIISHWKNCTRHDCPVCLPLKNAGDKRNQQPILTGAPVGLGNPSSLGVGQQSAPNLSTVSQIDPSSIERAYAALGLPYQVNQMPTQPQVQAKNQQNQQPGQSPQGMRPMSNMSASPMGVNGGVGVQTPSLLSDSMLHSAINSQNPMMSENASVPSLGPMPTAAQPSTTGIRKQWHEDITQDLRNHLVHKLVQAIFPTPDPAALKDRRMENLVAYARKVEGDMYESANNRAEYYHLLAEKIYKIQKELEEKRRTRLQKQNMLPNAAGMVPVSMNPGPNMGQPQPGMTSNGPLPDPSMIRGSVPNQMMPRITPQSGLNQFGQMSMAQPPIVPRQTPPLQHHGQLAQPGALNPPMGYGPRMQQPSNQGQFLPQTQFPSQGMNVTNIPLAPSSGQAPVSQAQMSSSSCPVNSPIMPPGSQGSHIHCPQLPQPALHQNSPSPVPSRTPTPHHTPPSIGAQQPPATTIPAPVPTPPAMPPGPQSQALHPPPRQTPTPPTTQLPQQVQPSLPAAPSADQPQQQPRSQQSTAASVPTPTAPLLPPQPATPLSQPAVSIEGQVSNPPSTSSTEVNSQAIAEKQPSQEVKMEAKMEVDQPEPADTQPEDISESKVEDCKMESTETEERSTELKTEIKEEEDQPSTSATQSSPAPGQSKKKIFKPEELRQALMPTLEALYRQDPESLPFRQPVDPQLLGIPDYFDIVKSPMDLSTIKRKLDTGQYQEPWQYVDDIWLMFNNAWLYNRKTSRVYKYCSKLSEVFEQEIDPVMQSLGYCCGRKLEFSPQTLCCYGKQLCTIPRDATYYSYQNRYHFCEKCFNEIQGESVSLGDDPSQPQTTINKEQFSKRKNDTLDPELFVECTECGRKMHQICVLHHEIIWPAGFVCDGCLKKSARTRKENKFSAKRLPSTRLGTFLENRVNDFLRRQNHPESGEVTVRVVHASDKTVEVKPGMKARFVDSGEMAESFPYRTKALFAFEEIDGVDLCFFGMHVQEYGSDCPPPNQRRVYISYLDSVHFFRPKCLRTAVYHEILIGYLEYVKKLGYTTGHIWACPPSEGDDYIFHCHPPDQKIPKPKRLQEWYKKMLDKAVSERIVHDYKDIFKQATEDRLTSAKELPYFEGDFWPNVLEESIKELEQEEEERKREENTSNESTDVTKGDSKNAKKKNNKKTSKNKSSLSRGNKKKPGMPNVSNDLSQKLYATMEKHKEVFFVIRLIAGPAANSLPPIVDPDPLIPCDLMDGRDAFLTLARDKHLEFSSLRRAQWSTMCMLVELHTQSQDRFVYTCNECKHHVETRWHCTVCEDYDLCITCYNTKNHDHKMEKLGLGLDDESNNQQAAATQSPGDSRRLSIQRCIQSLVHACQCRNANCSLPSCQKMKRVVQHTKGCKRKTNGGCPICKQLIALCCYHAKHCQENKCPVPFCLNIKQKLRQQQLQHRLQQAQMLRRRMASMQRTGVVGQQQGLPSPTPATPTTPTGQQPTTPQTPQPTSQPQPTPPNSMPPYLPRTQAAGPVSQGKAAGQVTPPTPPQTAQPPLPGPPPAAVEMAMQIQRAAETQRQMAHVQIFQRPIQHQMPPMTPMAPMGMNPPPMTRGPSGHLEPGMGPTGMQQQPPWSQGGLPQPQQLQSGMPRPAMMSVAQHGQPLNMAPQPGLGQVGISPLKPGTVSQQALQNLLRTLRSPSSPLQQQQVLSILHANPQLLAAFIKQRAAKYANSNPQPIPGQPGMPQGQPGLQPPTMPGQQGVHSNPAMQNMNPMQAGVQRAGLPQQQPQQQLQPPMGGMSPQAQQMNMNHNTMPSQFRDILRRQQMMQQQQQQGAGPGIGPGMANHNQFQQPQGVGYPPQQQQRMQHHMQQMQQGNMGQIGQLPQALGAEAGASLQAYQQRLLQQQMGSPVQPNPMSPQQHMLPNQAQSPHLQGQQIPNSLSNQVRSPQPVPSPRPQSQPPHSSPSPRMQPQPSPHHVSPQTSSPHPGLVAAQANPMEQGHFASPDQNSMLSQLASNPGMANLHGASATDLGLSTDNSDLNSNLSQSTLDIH
# Summary of the method: (§2)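 LN229-V6R cells carry a stably integrated hypoxia/HIF-inducible luciferase reporter. 3 × 10⁴ cells/well in DMEM with 10% serum, 24 h normoxia. Compound at 2.5, 5.0 or 10.0 μM in 1% DMSO, 1 h at 37 °C, then 24 h at 1% O2. Lysates mixed with luciferase substrate and read by luminometry, expressed as % of untreated control. Triplicates.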
# [6] = system: LN-229; test: Inhibition of luciferase activity in human LN229-Lux cells at 2.5 to 10 uM incubated for 1 hr under normoxia followed by 24 hrs under hypoxia by reporter gene assay; format: functional, cell-based
# [7] = biological target: Histone acetyltransferase p300 (Homo sapiens) (UniProt Q09472); test: Inhibition of P300 CH1 domain-mediated HIFalpha protein expression in human LN229-V6R cells incubated for 1 hr under normoxia followed by 24 hrs under hypoxia by Western blot analysis; format: cell-based
# Summary of the method: (§3)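 LN229-V6R cells, 2 × 10⁵ per 35 mm dish, grown 24 h under normoxia. Compound at 3-100 μM in 1% DMSO, 1 h normoxia, then 24 h at 1% O2. Lysed in SDS loading buffer and resolved on a 4-12.5% gradient gel. Immunoblotted for HIF-1α (1:500) with β-actin (1:3,000), HRP secondaries, ECL detection. Repeated at least twice.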
# [8] = biological target: Histone acetyltransferase p300 (Homo sapiens) (UniProt Q09472); test: Inhibition of P300 CH1 domain-mediated HIF1 transcriptional activity in human LN229-V6R cells assessed as reduction in luciferase activity at 10 uM incubated for 1 hr under normoxia followed by 24 hrs under hypoxia by reporter gene assay; format: cell-based; summary of the method: as §2
# [9] = 1-Octanol-phosphate buffer distribution coefficient, log P of the compound at pH 7.4 by HPLC analysis; format: physicochemical
# Summary of the method: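 Eluent methanol:water:triethylamine 70:30:0.1 at 2 mL/min, UV 254/280 nm. Calibrated with aniline, benzene, toluene and chlorobenzene plus two shake-flask-measured reference sulfonamides.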
# [10] = biological target: Histone acetyltransferase p300 (Homo sapiens) (UniProt Q09472); test: Inhibition of P300 CH1 domain-mediated HIF1 transcriptional activity in human LN229-V6R cells assessed as remaining activity at 2.5 uM incubated for 1 hr under normoxia followed by 24 hrs under hypoxia by luciferase reporter gene assay; format: cell-based; summary of the method: as §2
# [11] = Drug metabolism in mouse plasma after 24 hrs by HPLC analysis; format: ADME, cell-free; conditions: read-out: Drug metabolism
# Summary of the method: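 Compound at 20 μM incubated in fresh mouse plasma at 37 °C with shaking for 24 h. Samples extracted with acetonitrile, dried and reconstituted. Quantified by C8 reverse-phase HPLC with photodiode-array detection, 2 μM α-naphthoflavone internal standard, standard curves 1-50 μM. Triplicates.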
# [12] = Cytotoxicity against human LN229 cells transfected with V6R incubated for 3 days under normoxic condition by SRB assay; format: functional, cell-based; conditions: LN-229, 72 h
# Summary of the method: (§4)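 SRB growth assay: LN229-V6R, 2 × 10³ cells/well, attached 24 h under normoxia. Dosed at 3-100 μM in 1% DMSO, 1 h normoxia, then normoxia or hypoxia for 3 days. Cold 10% TCA fixation, 0.04% SRB stain, dye solubilized in 10 mM Tris pH 10, OD 564 nm. Quadruplicate or sextuplicate wells, two independent experiments; IC50 by curve fit.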
# [13] = Cytotoxicity against human LN229 cells transfected with V6R incubated for 1 hr under normoxic condition followed by 3 days under hypoxic condition by SRB assay; format: functional, cell-based; conditions: LN-229; summary of the method: as §4
# [14] = 1-Octanol-phosphate buffer distribution coefficient, log P of the compound at pH 7.4 after 15 mins by shake flask method; format: physicochemical
# Summary of the method: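 Shake-flask partition per OECD 107: 1-octanol and 0.2 M phosphate buffer pH 7.4 mutually presaturated by 24 h stirring at room temperature. 1-2 mg compound dissolved in 2 mL buffer-saturated octanol plus 2 mL octanol-saturated buffer, run in duplicate. Aqueous layer quantified by HPLC at 254 nm against standard curves.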
# [15] = system: Liver; test: Half life in mouse liver homogenate by HPLC analysis at pH 7.4; format: ADME, tissue-based; conditions: in vitro
# Summary of the method: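 Mouse liver homogenate in PBS pH 7.4 (1:2 w/v) incubated with 20 μM compound at 37 °C with shaking. Timed samples extracted with acetonitrile and analysed by C8 HPLC-PDA with 2 μM α-naphthoflavone internal standard, linear range 1-50 μM. Triplicates.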
# [16] = biological target: Histone acetyltransferase p300 (Homo sapiens) (UniProt Q09472); test: Inhibition of P300 CH1 domain-mediated HIFalpha protein expression in human LN229-V6R cells at 3 to 50 uM incubated for 1 hr under normoxia followed by 24 hrs under hypoxia by Western blot analysis; format: cell-based; summary of the method: as §3
# [17] = biological target: Histone acetyltransferase p300 (Homo sapiens) (UniProt Q09472); test: Inhibition of P300 CH1 domain-mediated HIFalpha protein expression in human LN229-V6R cells at 100 uM incubated for 1 hr under normoxia followed by 24 hrs under hypoxia by Western blot analysis; format: cell-based; summary of the method: as §3
# [18] = Aqueous solubility of the compound at pH 7.4 after 90 mins by laser nephelometric analysis; format: physicochemical; conditions: aqueous medium
# Summary of the method: (§5)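 DMSO stocks (30 mg/mL) serially diluted, then diluted into phosphate-buffered saline at pH 7.4, 5.0 or 3.0. Final drug concentrations were 1.5–300 μg/mL with 1% DMSO. Incubated 90 min at ambient temperature, and laser nephelometry located the onset of precipitation. An internal control was included.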
# [19] = Aqueous solubility of the compound at pH 5 after 90 mins by laser nephelometric analysis; format: physicochemical; conditions: aqueous medium; summary of the method: as §5
# [20] = Aqueous solubility of the compound at pH 3 after 90 mins by laser nephelometric analysis; format: physicochemical; conditions: aqueous medium; summary of the method: as §5
# [21] = Aqueous solubility of the compound; format: physicochemical; conditions: aqueous medium
# Summary of the method: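 Saturated suspension (1–2 mg in 2 mL distilled water) sonicated 30 min at room temperature, centrifuged 1,500 g, 20 °C, 5 min, then filtered through 0.2 μm PTFE. Filtrate quantified by HPLC-UV at 254 nm against standard curves. Three independent experiments, values averaged.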
# [22] = biological target: Histone acetyltransferase p300 (Homo sapiens) (UniProt Q09472); test: Inhibition of P300 CH1 domain-mediated HIF1 transcriptional activity in human LN229-V6R cells assessed as reduction in luciferase activity at 2.5 to 10 uM incubated for 1 hr under normoxia followed by 24 hrs under hypoxia by reporter gene assay; format: cell-based
# Summary of the method: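 LN229-V6R cells carrying a stably integrated hypoxia/HIF-inducible luciferase reporter were seeded at 3 × 10⁴/well in DMEM with 10% serum and grown 24 h under normoxia. Compound was added at 2.5, 5.0 or 10.0 μM in 1% DMSO. Cells were held 1 h at 37 °C, then 24 h under hypoxia (1% O₂). Luciferase was read in lysates as percent of untreated control, in triplicate.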
Compound,inhibition [5],inhibition [6],logD [9],Activity [10],metabolised at 24 h [11],t1/2 [15],other results
CC(C)CN(Cc1cc(O)c2c(c1)C=CC(C)(C)O2)S(=O)(=O)c1ccncc1,Dose-dependent effect,inactive,1.2,59%,< 1%,,IC50 [1]: 23 µM; IC50 [2]: 30 µM; IC50 [3]: 22 µM; IC50 [4]: 40 µM; inhibition [7]: Dose-dependent effect; inhibition [8]: > 60%; IC50 [12]: 92 µM; IC50 [13]: 113 µM
CC(C)CN(Cc1ccc2c(c1)C=CC(C)(C)O2)S(=O)(=O)c1ccccn1,Dose-dependent effect,inactive,4.1,85%,,,
CC1(C)C=Cc2cc(CN(C3CC3)S(=O)(=O)c3ccccn3)ccc2O1,Dose-dependent effect,inactive,3,71%,,,
COc1cc(CN(C(C)C)S(=O)(=O)c2ccccn2)cc2c1OC(C)(C)C=C2,Dose-dependent effect,inactive,,61%,< 1%,15 h,IC50 [1]: 69 µM; IC50 [2]: > 100 µM; IC50 [3]: 55 µM; IC50 [4]: > 100 µM; inhibition [7]: Dose-dependent effect; inhibition [8]: > 60%; logD at 0.25 h [14]: 1.3; IC50 [12]: 73 µM; IC50 [13]: 146 µM
CC1(C)C=Cc2cc(CN(CC3CC3)S(=O)(=O)c3ccccn3)ccc2O1,Dose-dependent effect,inactive,3.1,49%,< 1%,13 h,
CC(C)N(Cc1ccc2c(c1)C=CC(C)(C)O2)S(=O)(=O)c1ccccn1,Dose-dependent effect,inactive,,55%,< 1%,20 h,IC50 [1]: 82 µM; IC50 [2]: 134 µM; IC50 [3]: 62 µM; IC50 [4]: 93 µM; inhibition [16]: inactive; inhibition [17]: Active; inhibition [8]: 60%; logD at 0.25 h [14]: 2; solubility kinetic at 1.5 h [18]: < 15 µg/mL; solubility kinetic at 1.5 h [19]: 16 µg/mL; solubility kinetic at 1.5 h [20]: 17 µg/mL; IC50 [12]: 100 µM; IC50 [13]: 126 µM
CC(C)CN(Cc1cc(O)c2c(c1)C=CC(C)(C)O2)S(=O)(=O)c1ccccn1,Dose-dependent effect,inactive,1.3,43%,,15 h,
CC(C)CN(Cc1ccc2c(c1)C=CC(C)(C)O2)S(=O)(=O)c1ccncc1,Dose-dependent effect,inactive,3.6,63%,,,
CC1(C)C=Cc2cc(CN(C3CCCC3)S(=O)(=O)c3ccccn3)ccc2O1,Dose-dependent effect,inactive,3.8,60%,,,
CO[C@H]1/C=C\C=C(/C)C(=O)NC2=CC(=O)C(NCCN(C)C)=C(C[C@@H](C)C[C@H](OC)[C@H](O)[C@@H](C)/C=C(\C)[C@@H]1OC(N)=O)C2=O (stereo in doubt),,Active,,,,,
CC1(C)C=Cc2cc(CN(C3CCC3)S(=O)(=O)c3ccccn3)ccc2O1,Dose-dependent effect,inactive,3,53%,,,
CC(C)CN(Cc1ccc2c(c1)C=CC(C)(C)O2)S(=O)(=O)c1nccs1,Dose-dependent effect,inactive,4.4,78%,,,
CC(C)CN(Cc1ccc2c(c1)C=CC(C)(C)O2)S(=O)(=O)c1nccn1C,Dose-dependent effect,inactive,3.1,74%,,,
COc1ccc(S(=O)(=O)N(Cc2ccc3c(c2)C=CC(C)(C)O3)c2ccccc2)cc1OC,,inactive,3.7,28%,< 1%,11 h,solubility [21]: 9 nM; inhibition [22]: Active; solubility kinetic at 1.5 h [18]: < 15 µg/mL; solubility kinetic at 1.5 h [19]: < 15 µg/mL; solubility kinetic at 1.5 h [20]: < 15 µg/mL
